The target of assay [1] is T1, ATP-citrate synthase (Rattus norvegicus, UniProt P16638).
T1 sequence (P16638 whole entry): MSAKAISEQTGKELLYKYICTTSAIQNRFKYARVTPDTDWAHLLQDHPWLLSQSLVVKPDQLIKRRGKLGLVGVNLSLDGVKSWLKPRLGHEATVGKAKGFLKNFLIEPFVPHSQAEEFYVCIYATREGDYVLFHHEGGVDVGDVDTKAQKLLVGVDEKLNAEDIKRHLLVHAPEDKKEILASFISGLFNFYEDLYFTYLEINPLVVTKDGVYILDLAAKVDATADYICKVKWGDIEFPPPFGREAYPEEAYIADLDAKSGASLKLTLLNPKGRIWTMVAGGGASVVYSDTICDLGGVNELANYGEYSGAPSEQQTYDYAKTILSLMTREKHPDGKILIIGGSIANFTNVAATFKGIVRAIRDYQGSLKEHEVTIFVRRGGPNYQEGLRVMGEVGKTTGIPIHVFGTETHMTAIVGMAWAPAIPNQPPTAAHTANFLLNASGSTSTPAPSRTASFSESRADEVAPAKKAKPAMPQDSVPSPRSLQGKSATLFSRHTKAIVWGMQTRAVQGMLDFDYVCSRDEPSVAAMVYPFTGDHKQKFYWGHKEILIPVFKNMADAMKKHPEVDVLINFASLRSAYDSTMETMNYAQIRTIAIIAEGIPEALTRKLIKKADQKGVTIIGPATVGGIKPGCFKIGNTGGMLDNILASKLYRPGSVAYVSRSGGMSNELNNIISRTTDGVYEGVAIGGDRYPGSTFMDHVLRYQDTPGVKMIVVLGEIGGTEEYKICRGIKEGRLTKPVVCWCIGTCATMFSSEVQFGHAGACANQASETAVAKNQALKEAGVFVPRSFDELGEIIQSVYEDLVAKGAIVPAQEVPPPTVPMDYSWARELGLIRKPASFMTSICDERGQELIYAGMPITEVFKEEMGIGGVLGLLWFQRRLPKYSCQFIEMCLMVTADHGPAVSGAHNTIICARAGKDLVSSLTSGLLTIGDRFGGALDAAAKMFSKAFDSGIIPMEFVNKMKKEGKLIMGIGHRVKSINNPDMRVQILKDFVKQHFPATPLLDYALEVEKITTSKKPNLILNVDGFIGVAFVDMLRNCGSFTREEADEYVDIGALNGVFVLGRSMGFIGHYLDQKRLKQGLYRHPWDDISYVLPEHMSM
The assay can be described thus: Irreversible inactivation was evaluated against rat ATP-Citrate Lyase; nd= Time dependent inactivation was not detectable above thermal decay rate of 5.0 x10E-3 1/h at 2 mM inhibitor at […]; not detectable. The procedure, abridged:
(§1)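 Rat liver ATP citrate lyase (purified) incubated with 2 mM inhibitor at 25 °C in Tris-HCl pH 8.0; aliquots withdrawn over 48 h and placed directly into assay cocktail with saturating substrate. Remaining activity read as carbon–carbon cleavage of citrate to detect time-dependent inactivation.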

In assay [2] the target is T1, ATP-citrate synthase. Nature of the assay: Reversible binding potential for rat ATP-Citrate Lyase as carbon-carbon bond cleavage activity in citrate substrate. The procedure, abridged:
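Purified rat liver enzyme; carbon–carbon cleavage activity measured at 1.0 mM citrate (equal to Km). Ki derived by fitting rate data to the competitive inhibition equation, which reduces under these conditions to V = Vmax/(2 + [I]/Ki).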

In assay [3] the target is T1, ATP-citrate synthase. The assay can be described thus: Irreversible inactivation of rat ATP-Citrate Lyase; nd=not detectable. The method, boiled down: as §1

Regarding `O=C(O)C[C@@](O)(C(=O)O)[C@H](O)C(=O)O`, the Ki entry is “Not detectable” on ATP-citrate synthase [1] and 0.15 µM on ATP-citrate synthase [2].

Take `O=C(O)C[C@@](O)(C(=O)O)[C@H](S)C(=O)O`: the Ki was 58 µM at ATP-citrate synthase [2] and “Not detectable” on ATP-citrate synthase [3].

On to `O=C(O)C[C@]1(C(=O)O)O[C@H]1C(=O)O`, for which the Ki is 18 µM at ATP-citrate synthase [2] and “Not detectable” at ATP-citrate synthase [3].

`O=C(O)C[C@@](O)(C(=O)O)[C@@H](S)C(=O)O`: the Ki on ATP-citrate synthase [2] was 150 µM; at ATP-citrate synthase [3], “Not detectable”.

In the case of `O=C(O)C[C@]1(C(=O)O)O[C@@H]1C(=O)O`, the Ki is 400 µM on ATP-citrate synthase [2] and “Not detectable” on ATP-citrate synthase [3].

In the case of `O=C(O)CC(S)(CC(=O)O)C(=O)O`, the Ki at ATP-citrate synthase [2] is 295 µM; at ATP-citrate synthase [3], “Not detectable”.

Turning to `O=C1C[C@@](C(=O)O)([C@@H](Cl)C(=O)O)O1`, the Ki on ATP-citrate synthase [2] was 340 µM; at ATP-citrate synthase [3], “Not detectable”.

For `O=C(O)C[C@@](O)(C(=O)O)[C@@H](Cl)C(=O)O`, the Ki at ATP-citrate synthase [2] is 29 µM; at ATP-citrate synthase [3], “Not detectable”.

`O=C(O)/C=C(/CC(=O)O)C(=O)O`: the Ki is above 1000 µM at ATP-citrate synthase [2] and “Not detectable” at ATP-citrate synthase [3].

Consider `CSSC(CC(=O)O)(CC(=O)O)C(=O)O`, for which the results for the Ki at ATP-citrate synthase [2] and at ATP-citrate synthase [3] were 480 µM and “Not detectable”, respectively.

With `CSS[C@H](C(=O)O)[C@@](O)(CC(=O)O)C(=O)O`, the Ki at ATP-citrate synthase [2] was 34 µM; on ATP-citrate synthase [3], “Not detectable”.

Turning to `O=C(O)/C=C(\CC(=O)O)C(=O)O` [ACONITIC ACID], the results for the Ki on ATP-citrate synthase [2] and at ATP-citrate synthase [3] were above 1000 µM and “Not detectable”, respectively.

`C=C(CC(=O)O)C(=O)O` [ITACONATE]: the results for the Ki at ATP-citrate synthase [2] and at ATP-citrate synthase [3] were above 1000 µM and “Not detectable”, respectively.

For the origin of these results see ChEMBL document CHEMBL1128232, “Synthesis of novel thiol-containing citric acid analogues. Kinetic evaluation of these and other potential active-site-directed and mechanism-based inhibitors of ATP citrate lyase” (J Med Chem, 1995).
